The target of assay [1] is T1, Transient receptor potential cation channel subfamily V member 1 (Rattus norvegicus, UniProt O35433). As to the kind of experiment: Agonist activity at TRPV1 in neonatal rat DRG neurons assessed as increase in calcium influx after 10 mins in presence of 45Ca2+ by Beckman CP scintillation counting method. The gist of the method: (§1)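 45Ca2+ uptake in cultured spinal sensory neurons from neonatal rat. Antagonist mode: derivatives were tested against 0.5 μM capsaicin, and IC50 is the concentration that cuts the capsaicin response by 50%. Agonist mode: EC50 is the concentration giving 50% of the maximal response. Values were estimated from at least 3 replicates at each concentration.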

Assay [2] addresses T1, Transient receptor potential cation channel subfamily V member 1. Briefly: Antagonist activity at TRPV1 in neonatal rat DRG neurons assessed as inhibition of capsaicin-induced intracellular calcium after 10 mins in presence of 45Ca2+ by Beckman CP scintillation counting method. Format: cell-based. The gist of the method:
as §1

The target of assay [3] is Transient receptor potential cation channel subfamily V member 1 (Rattus norvegicus) (UniProt O35433). Briefly: Potency index, ratio of IC50 for ATC-120 to IC50 for test compound for antagonist activity at TRPV1 in neonatal rat DRG neurons.
Chain of Transient receptor potential cation channel subfamily V member 1 (Rattus norvegicus) (O35433 whole entry): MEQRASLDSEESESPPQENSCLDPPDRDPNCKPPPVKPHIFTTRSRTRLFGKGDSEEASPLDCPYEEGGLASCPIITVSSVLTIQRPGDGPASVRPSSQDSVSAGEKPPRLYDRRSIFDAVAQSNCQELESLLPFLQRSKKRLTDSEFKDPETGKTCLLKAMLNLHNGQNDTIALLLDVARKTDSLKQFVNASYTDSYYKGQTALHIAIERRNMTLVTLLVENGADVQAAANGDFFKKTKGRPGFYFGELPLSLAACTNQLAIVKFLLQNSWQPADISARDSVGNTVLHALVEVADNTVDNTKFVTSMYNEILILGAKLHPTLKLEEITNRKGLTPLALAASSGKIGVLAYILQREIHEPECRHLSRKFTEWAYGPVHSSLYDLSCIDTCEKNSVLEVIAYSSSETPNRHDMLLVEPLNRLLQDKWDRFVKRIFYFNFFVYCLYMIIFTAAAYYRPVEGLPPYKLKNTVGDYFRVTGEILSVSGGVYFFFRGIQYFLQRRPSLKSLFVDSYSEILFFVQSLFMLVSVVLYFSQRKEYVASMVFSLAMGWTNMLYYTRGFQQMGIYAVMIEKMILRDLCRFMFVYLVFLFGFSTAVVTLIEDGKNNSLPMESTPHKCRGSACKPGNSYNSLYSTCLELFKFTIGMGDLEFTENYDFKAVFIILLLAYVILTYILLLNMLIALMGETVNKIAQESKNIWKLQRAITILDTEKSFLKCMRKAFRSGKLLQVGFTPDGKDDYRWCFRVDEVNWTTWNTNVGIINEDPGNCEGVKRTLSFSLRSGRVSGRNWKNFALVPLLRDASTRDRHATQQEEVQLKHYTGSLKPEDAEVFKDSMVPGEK

T1 sequence (O35433 whole entry): as above

In general, EC50 refers to the concentration giving half of the maximal effect. For orientation: IC50 means the concentration that gives 50% inhibition. For the compound `C[C@@H](NC(=O)CCc1ccc(C(C)(C)C)cc1)c1ccc(NS(C)(=O)=O)cc1`, the EC50 in assay [1] is over 100 µM. Moreover, the IC50 in assay [2] came to 0.24 µM. For the compound `C=Cc1cc([C@@H](C)NC(=O)/C(C)=C/c2ccc(C(C)(C)C)cc2)ccc1NS(C)(=O)=O`, the Ratio IC50 in assay [3] came out at 2. For the same compound, the EC50 in assay [1] is over 100 µM. On to `C[C@@H](NC(=O)COc1ccc(C(C)(C)C)cc1)c1ccc(NS(C)(=O)=O)cc1`, for which the EC50 in assay [1] was over 100 µM. As for `C[C@@H](NC(=O)/C=C/c1ccc(C(C)(C)C)cc1)c1ccc(NS(C)(=O)=O)cc1`, the EC50 in assay [1] was over 100 µM. For the same compound, the IC50 in assay [2] was 0.16 µM. Take `C[C@@H](NC(=O)C#Cc1ccc(C(C)(C)C)cc1)c1ccc(NS(C)(=O)=O)cc1`: the EC50 in assay [1] is over 100 µM. In the case of `C[C@@H](NC(=O)NCc1ccc(C(C)(C)C)cc1)c1ccc(NS(C)(=O)=O)cc1`, the EC50 in assay [1] is over 100 µM. For the same compound, the IC50 in assay [2] came to 0.68 µM. Regarding `C[C@@H](NC(=O)COc1ccc(C(C)(C)C)cc1)c1ccc(NS(C)(=O)=O)c(F)c1`, the EC50 in assay [1] was over 100 µM. Regarding `C[C@@H](NC(=S)CCc1ccc(C(C)(C)C)cc1)c1ccc(NS(C)(=O)=O)cc1`, the EC50 in assay [1] was over 100 µM. In addition, the concentration for half-maximal inhibition (IC50) in assay [2] worked out at 0.3 µM.

Turning to `C[C@@H](NC(=S)NCc1ccc(C(C)(C)C)cc1)c1ccc(NS(C)(=O)=O)cc1`, the EC50 in assay [1] is over 100 µM. As to `C[C@@H](NC(=S)/C=C/c1ccc(C(C)(C)C)cc1)c1ccc(NS(C)(=O)=O)cc1`, in assay [1], the EC50 was over 100 µM. Also, in assay [2], the IC50 worked out at 5 µM.

Take `C[C@@H](N/C(COc1ccc(C(C)(C)C)cc1)=N/C#N)c1ccc(NS(C)(=O)=O)cc1`: the EC50 in assay [1] was over 100 µM. For the compound `CC(Cc1ccc(C(C)(C)C)cc1)C(=O)N[C@H](C)c1ccc(NS(C)(=O)=O)cc1` (mixture of isomers), the EC50 in assay [1] was over 100 µM. In addition, the IC50 in assay [2] worked out at 0.27 µM. Consider `C[C@@H](NC(=S)COc1ccc(C(C)(C)C)cc1)c1ccc(NS(C)(=O)=O)cc1`, for which, in assay [1], the EC50 was over 100 µM.

As to `C/C(=C\c1ccc(C(C)(C)C)cc1)C(=O)N[C@H](C)c1ccc(NS(C)(=O)=O)cc1`, the EC50 in assay [1] was over 100 µM. On the same count and under the same terms, next, `C/C(=C\c1ccc(C(C)(C)C)cc1)C(=O)N[C@H](C)c1ccc(NS(C)(=O)=O)c(F)c1`: over 100 µM.

(Values after ChEMBL document CHEMBL4118150, “2-Methylacrylamide as a bioisoster of thiourea group for 1,3-dibenzylthioureido TRPV1 receptor antagonists” (Bioorg Med Chem Lett, 2018).)
